ChEMBL document CHEMBL5329221, “A covalent fragment-based strategy targeting a novel cysteine to inhibit activity of mutant EGFR kinase” (RSC Med Chem, 2023)
The source made the active and inactive calls. The rule behind the calls is not given here.

Legend:
[1] = test system: Epidermal growth factor receptor (Homo sapiens), P00533 [L858R]; experiment: Binding affinity to N-terminal His6-tagged human EGFR L858R mutant expressed in Sf9 cells at pH 7.4 assessed as covalent adduct at +277 Da formation at 0.3 to 1 uM incubated for 1 hrs by LC-MS analysis; details: dose 0.3-1 µM
Method in brief: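 EGFR (694-1022) L858R or L858R/C775S as N-terminal His-GST fusions from Sf9 cells, purified by Ni affinity then SEC. Each protein at 0.5 mg/ml was incubated with compound (0.3, 1 or 3 µM) in 20 mM Tris-HCl pH 7.5, 150 mM NaCl, 1 mM TCEP, 5% glycerol, 1 h at room temperature. SDS was added to 1% final, samples boiled 95°C 10 min, then UHPLC-MS.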

[2] = biological target: T1, Epidermal growth factor receptor (Homo sapiens, UniProt P00533, C797S/L858R/T790M); experiment: (§1) Inhibition of N-terminal His6-tagged human EGFR L858R/T790M/C797S mutant expressed in Sf9 cells assessed as decrease in substrate phosphorylation using Srctide as substrate preincubated for 60 mins followed by substrate addition in presence of 5uM of ATP and measured after 45 mins by microplate reader analysis
[3] = biological target: T1, Epidermal growth factor receptor; experiment: Inhibition of N-terminal His6-tagged human EGFR L858R/T790M/C797S mutant expressed in Sf9 cells assessed as decrease in substrate phosphorylation incubated for 45 mins using Srctide as substrate in presence of 1mM of ATP by microplate reader analysis
Method in brief: (§2)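 Compound in DMSO was preincubated 0, 20 or 60 min with 250 pg/µL EGFR_TM (residues 694-1022) in 20 mM HEPES pH 7.4, 5 mM MgCl2, 1 mM MnCl2, 0.003% Brij-35, 0.004% Tween-20, 2 mM DTT. […] EDTA stop; phosphorylation read by mobility-shift chip, ex 488/em 530 nm.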

[4] = biological target: T1, Epidermal growth factor receptor; experiment: as §1, with “20” for “60”, “1mM” for “5uM”; method in brief: as §2
[5] = biological target: T1, Epidermal growth factor receptor; experiment: as §1, with “1mM” for “5uM”; method in brief: as §2
[6] = test system: Epidermal growth factor receptor (Homo sapiens), P00533 [L858R,T790M]; experiment: Inhibition of human EGFR T790M/L858R mutant assessed as decrease in substrate phosphorylation using Srctide as substrate preincubated for 15 mins followed by substrate addition in presence of 1mM of ATP and measured after 45 mins by microplate reader analysis; details: time 60.0 min
Method in brief: (§3)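 Panel format: compound at 1 µM final was preincubated 15 min with kinase in 20 mM HEPES pH 7.4, 5 mM MgCl2, 1 mM MnCl2, 0.003% Brij-35, 0.004% Tween-20, 2 mM DTT. ATP (1 mM) and Srctide (1.5 µM) were then added for 45 min. EDTA stop; mobility-shift read, ex 488/em 530 nm.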

[7] = test system: Epidermal growth factor receptor (Homo sapiens), P00533 [UNDEFINED MUTATION]; experiment: Inhibition of human EGFR d746-750 mutant assessed as decrease in substrate phosphorylation using Srctide as substrate preincubated for 15 mins followed by substrate addition in presence of 1mM of ATP and measured after 45 mins by microplate reader analysis; details: time 60.0 min; method in brief: as §3
[8] = biological target: T2, Tyrosine-protein kinase JAK3 (Homo sapiens) (UniProt P52333); experiment: Inhibition of human JAK3 assessed as decrease in substrate phosphorylation using Srctide as substrate preincubated for 15 mins followed by substrate addition in presence of 1mM of ATP and measured after 45 mins by microplate reader analysis; details: time 60.0 min
T2 sequence (whole entry): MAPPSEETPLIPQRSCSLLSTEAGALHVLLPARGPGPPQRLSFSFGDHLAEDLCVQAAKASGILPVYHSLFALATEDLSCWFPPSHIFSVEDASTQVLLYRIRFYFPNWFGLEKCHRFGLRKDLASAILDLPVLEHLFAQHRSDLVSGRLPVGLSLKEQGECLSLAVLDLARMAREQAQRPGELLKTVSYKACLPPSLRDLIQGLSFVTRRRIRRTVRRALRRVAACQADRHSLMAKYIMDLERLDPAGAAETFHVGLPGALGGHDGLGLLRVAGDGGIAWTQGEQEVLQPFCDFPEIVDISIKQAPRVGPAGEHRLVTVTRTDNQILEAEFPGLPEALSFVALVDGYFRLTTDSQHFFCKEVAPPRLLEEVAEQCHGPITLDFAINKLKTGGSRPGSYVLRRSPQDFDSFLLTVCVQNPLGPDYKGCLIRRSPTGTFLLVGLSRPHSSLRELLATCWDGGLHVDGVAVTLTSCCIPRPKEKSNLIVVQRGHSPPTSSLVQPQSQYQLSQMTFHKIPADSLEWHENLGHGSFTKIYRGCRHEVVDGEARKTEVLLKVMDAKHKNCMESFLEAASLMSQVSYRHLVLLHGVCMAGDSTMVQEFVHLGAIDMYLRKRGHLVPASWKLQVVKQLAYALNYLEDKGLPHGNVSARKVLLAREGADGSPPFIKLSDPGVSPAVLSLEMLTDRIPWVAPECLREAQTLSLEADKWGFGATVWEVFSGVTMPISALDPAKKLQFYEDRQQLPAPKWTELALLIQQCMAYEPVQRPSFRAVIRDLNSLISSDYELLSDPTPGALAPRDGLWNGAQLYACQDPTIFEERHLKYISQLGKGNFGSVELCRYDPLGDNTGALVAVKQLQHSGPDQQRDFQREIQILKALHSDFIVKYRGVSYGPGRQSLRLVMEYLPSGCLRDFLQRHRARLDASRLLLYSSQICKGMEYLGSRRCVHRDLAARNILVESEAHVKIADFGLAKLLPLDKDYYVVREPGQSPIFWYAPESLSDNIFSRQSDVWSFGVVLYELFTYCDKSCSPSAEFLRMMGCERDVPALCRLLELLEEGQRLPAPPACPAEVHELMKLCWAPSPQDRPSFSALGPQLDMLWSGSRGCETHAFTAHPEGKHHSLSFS
Method in brief: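 JAK3 at 50 ng/mL was preincubated 15 min with 1 µM compound in 100 mM HEPES pH 7.4, 0.003% Brij-35, 0.004% Tween-20, 1 mM DTT. Then 1 mM ATP, 1.5 µM Srctide and 10 mM MgCl2 were added for 45 min. Mobility-shift read.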

[9] = biological target: MAP kinase-interacting serine/threonine-protein kinase 1 (Homo sapiens) (UniProt Q9BUB5); experiment: Inhibition of human MNK1 assessed as decrease in substrate phosphorylation using 5FAM-KKKVSRSGLYRSPSMPENLNRPR-COOH as substrate preincubated for 15 mins followed by substrate addition in presence of 1mM of ATP and measured after 45 mins by microplate reader analysis; details: time 60.0 min
Chain of MAP kinase-interacting serine/threonine-protein kinase 1 (Homo sapiens) (Q9BUB5 whole entry, looked up): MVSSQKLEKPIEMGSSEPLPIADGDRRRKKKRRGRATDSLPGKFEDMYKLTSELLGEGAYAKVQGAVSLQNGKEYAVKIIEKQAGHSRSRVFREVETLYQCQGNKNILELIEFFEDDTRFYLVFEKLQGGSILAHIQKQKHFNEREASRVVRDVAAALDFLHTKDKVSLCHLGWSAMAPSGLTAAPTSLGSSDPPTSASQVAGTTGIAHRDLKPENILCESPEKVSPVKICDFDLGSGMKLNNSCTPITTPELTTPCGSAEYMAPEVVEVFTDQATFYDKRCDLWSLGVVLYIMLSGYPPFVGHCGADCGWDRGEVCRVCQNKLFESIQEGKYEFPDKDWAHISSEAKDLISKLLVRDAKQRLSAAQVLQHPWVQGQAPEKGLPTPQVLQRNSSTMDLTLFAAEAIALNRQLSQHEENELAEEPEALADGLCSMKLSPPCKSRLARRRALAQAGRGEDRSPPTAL
Method in brief: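 MNK1 at 440 ng/mL was preincubated 15 min with 1 µM compound in 100 mM HEPES pH 7.4, 0.003% Brij-35, 0.004% Tween-20, 1 mM DTT. Then 1 mM ATP, 1.5 µM FL-Peptide 10 and 10 mM MgCl2 were added for 45 min. Mobility-shift read.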

Activity [1]: inactive | IC50 [2]: 0.167 µM | IC50 [3]: 1.3 µM | IC50 [4]: 0.251 µM | IC50 [5]: 0.15 µM | inhibition [6]: > 80% | inhibition [7]: > 80% | inhibition [8]: 74.2% | inhibition [9]: 26.5%
Compound: C=CC(=O)Nc1cc(-c2cn(C)c3ccccc23)ncn1
